Measured values as given in ChEMBL document CHEMBL1629438, “Selective peroxisome proliferator-activated receptor δ isosteric selenium agonists as potent anti-atherogenic agents in vivo” (Bioorg Med Chem Lett, 2010).
Calls of active or inactive are those of the source. The calls are words filed in the database; no cut-off is given here.

Assays:
[1] = target: T1, Peroxisome proliferator-activated receptor delta (Homo sapiens, UniProt Q03181); experiment: Agonist activity at human PPAR-delta expressed in african green monkey CV-1 cells after 24 hrs by luciferase reporter gene assay; type: functional, cell-based
T1 sequence (Q03181 whole entry): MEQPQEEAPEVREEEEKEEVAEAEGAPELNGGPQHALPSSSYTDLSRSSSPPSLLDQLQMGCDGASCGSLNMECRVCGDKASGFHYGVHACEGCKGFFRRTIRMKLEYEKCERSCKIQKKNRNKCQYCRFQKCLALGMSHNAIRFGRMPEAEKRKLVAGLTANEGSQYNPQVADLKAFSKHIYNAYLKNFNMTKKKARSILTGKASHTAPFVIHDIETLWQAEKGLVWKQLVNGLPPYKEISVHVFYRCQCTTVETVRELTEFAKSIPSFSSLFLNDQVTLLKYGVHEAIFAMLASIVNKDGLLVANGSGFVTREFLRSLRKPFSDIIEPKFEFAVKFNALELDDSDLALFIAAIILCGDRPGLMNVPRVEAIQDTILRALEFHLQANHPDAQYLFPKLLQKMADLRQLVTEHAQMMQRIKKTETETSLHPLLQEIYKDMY
In short: (§1)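 Cell-based co-transfection reporter assay, with EC50 values derived for each PPAR subtype.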

[2] = target: T2, Peroxisome proliferator-activated receptor gamma (Homo sapiens, UniProt P37231); experiment: Agonist activity at human PPAR-gamma expressed in african green monkey CV-1 cells after 24 hrs by luciferase reporter gene assay; type: functional, cell-based
T2 sequence (P37231 whole entry): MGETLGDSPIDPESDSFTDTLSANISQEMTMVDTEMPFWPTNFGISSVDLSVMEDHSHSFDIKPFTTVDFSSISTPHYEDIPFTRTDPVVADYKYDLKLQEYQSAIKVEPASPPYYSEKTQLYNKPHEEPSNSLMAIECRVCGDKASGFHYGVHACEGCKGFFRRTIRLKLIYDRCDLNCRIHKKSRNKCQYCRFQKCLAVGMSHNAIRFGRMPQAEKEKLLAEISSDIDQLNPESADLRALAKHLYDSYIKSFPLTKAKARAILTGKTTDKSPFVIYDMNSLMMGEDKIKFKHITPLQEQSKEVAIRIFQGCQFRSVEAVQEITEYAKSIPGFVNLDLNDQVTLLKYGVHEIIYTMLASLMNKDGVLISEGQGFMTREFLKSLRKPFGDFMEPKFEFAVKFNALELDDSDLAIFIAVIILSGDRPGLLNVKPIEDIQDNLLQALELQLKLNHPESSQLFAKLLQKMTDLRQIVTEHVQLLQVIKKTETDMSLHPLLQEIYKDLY

[3] = target: T3, Peroxisome proliferator-activated receptor alpha (Homo sapiens, UniProt Q07869); experiment: Agonist activity at human PPAR-alpha expressed in african green monkey CV-1 cells after 24 hrs by luciferase reporter gene assay; type: functional, cell-based; in short: as §1
T3 sequence (Q07869 whole entry): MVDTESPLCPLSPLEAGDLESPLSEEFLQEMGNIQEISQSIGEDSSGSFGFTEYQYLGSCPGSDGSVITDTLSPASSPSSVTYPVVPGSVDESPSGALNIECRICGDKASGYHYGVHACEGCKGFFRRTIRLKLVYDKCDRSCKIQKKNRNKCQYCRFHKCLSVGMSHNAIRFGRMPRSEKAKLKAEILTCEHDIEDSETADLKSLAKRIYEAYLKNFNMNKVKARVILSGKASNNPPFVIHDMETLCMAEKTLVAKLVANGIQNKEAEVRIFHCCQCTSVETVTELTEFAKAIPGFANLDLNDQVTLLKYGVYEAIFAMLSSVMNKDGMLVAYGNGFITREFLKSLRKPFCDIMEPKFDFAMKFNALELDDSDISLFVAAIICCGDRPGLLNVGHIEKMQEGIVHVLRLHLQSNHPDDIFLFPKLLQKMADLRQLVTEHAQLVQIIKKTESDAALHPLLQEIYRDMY

[4] = Drug level in LDLR-deficient mouse serum at 60 mg/kg; type: ADME, organism-based; set-up: dose 60 mg/kg
[5] = target: T4, Peroxisome proliferator-activated receptor gamma (Mus musculus) (UniProt P37238); experiment: Agonist activity at mouse PPAR-gammaexpressed in african green monkey CV-1 cells after 24 hrs by luciferase reporter gene assay; type: functional, cell-based
T4 sequence (whole entry): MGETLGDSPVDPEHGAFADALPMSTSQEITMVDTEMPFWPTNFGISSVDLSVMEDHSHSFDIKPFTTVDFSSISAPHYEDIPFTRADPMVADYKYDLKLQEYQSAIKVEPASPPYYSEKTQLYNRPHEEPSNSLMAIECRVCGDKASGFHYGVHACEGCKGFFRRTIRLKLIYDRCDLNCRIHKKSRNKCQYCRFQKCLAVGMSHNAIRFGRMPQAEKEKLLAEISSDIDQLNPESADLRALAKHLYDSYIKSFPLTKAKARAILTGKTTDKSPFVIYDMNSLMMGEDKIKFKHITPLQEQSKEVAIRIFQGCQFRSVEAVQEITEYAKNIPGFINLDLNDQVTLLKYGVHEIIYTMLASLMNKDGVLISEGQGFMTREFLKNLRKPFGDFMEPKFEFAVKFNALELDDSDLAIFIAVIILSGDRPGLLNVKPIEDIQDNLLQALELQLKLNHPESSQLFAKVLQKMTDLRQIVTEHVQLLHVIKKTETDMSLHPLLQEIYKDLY

Mus musculus [6] = experiment: Toxicity in LDLR-deficient mouse assessed as increase in liver weight at 60 mg/kg; type: organism-based; set-up: dose 60 mg/kg; conditions: in vivo
[7] = target: T5, Peroxisome proliferator-activated receptor alpha (Mus musculus) (UniProt P23204); experiment: Agonist activity at mouse PPAR-alpha expressed in african green monkey CV-1 cells after 24 hrs by luciferase reporter gene assay; type: functional, cell-based
T5 sequence (whole entry): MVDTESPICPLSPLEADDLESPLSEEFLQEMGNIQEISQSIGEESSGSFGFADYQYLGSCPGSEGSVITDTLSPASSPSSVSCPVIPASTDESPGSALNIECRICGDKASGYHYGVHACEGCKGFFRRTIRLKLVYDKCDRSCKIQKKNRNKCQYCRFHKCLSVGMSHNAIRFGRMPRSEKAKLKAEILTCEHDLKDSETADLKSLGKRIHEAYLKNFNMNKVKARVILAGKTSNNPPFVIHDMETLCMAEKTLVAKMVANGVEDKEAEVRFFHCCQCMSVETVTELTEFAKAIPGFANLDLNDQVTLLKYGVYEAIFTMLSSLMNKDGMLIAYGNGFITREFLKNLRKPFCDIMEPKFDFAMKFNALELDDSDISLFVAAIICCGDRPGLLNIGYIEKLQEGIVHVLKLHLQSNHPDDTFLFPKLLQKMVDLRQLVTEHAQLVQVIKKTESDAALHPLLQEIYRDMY

Mus musculus [8] = experiment: Antiatherogenic effect in HC/HF diet-fed apolipoprotein E-deficient C57BL/6J mouse assessed as increase in HDL-cholesterol at 2 mg/kg/day for 4 weeks; type: functional, organism-based
In short: (§2)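 Apoe-/- mice, eight weeks old, fed an atherogenic HC/HF diet (1.25% cholesterol, 21% fat) for 14 weeks. They received 2 mg/kg/day of test agent (n = 7) or vehicle (n = 6) over the final 4 weeks, then were compared with the vehicle group.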

Mus musculus [9] = experiment: Effect on cholesterol homeostasis in HC/HF diet-fed apolipoprotein E-deficient C57BL/6J mouse assessed as effect on ICAM-1 gene expression at 2 mg/kg/day for 4 weeks by quantitative RT-PCR; type: functional, organism-based; in short: as §2
Mus musculus [10] = experiment: Toxicity in apolipoprotein E-deficient C57BL/6J mouse assessed as weight loss at 6 mg/kg; type: organism-based; set-up: dose 6 mg/kg; conditions: in vivo
Mus musculus [11] = experiment: Toxicity in […] diet-fed apolipoprotein E-deficient C57BL/6J mouse assessed as weight loss at 2 mg/kg/day for 4 weeks; type: organism-based; conditions: in vivo, 672 h
In short: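 Eight-week-old Apoe-/- mice were kept on an HC/HF diet (1.25% cholesterol, 21% fat) for 14 weeks, with 2 mg/kg/day dosing (n = 7) or vehicle (n = 6) in the last 4 weeks. Body weight was recorded every week throughout the experimental period and compared between treated and control groups.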

Mus musculus [12] = experiment: Antiatherogenic effect in apoE-deficient mouse assessed as increase in HDL-cholesterol level at 2 mg/kg/day for 4 weeks
Mus musculus [13] = experiment: Effect on cholesterol homeostasis in HC/HF diet-fed apolipoprotein E-deficient C57BL/6J mouse assessed as effect on VCAM-1 gene expression at 2 mg/kg/day for 4 weeks by quantitative RT-PCR; type: functional, organism-based; in short: as §2
Mus musculus [14] = experiment: Effect on cholesterol homeostasis in HC/HF diet-fed apolipoprotein E-deficient C57BL/6J mouse assessed as effect on MCP1 gene expression at 2 mg/kg/day for 4 weeks by quantitative RT-PCR; type: functional, organism-based; in short: as §2
Mus musculus [15] = experiment: Antiatherogenic effect in HC/HF diet-fed apolipoprotein E-deficient C57BL/6J mouse assessed as decrease in IL-6 gene expression at 2 mg/kg/day for 4 weeks by quantitative RT-PCR; type: functional, organism-based; in short: as §2
Mus musculus [16] = experiment: Toxicity in apolipoprotein E-deficient C57BL/6J mouse assessed as weight loss at 60 mg/kg; type: organism-based; set-up: dose 60 mg/kg; conditions: in vivo
Mus musculus [17] = experiment: Antiatherogenic effect in HC/HF diet-fed apolipoprotein E-deficient C57BL/6J mouse assessed as decrease in lesion fatty streak in aorta at 2 mg/kg/day for 4 weeks; type: functional; set-up: scale not given: the % may be the effect or the level left
In short: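 ApoE-/- mice were 8 weeks old at start. They were fed an HC/HF atherogenic diet (1.25% cholesterol, 21% fat) for 14 weeks and dosed at 2 mg/kg/day over the last 4 weeks (treated n = 7, vehicle n = 6). Mice were weighed weekly. Lesion fatty streak extent was scored throughout the aorta against vehicle.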

[18] = target: Peroxisome proliferator-activated receptor delta (Homo sapiens) (UniProt Q03181); experiment: Binding affinity to human PPAR-delta after 1 hr by TR-FRET assay
Mus musculus [19] = experiment: Toxicity in […] diet-fed apolipoprotein E-deficient C57BL/6J mouse assessed as increase in liver weight at 2 mg/kg/day for 4 weeks; type: organism-based; conditions: in vivo, 672 h; in short: as §2
Mus musculus [20] = experiment: Effect on cholesterol homeostasis in HC/HF diet-fed apolipoprotein E-deficient C57BL/6J mouse assessed as effect on Il-10 gene expression at 2 mg/kg/day for 4 weeks by quantitative RT-PCR; type: functional, organism-based; in short: as §2
[21] = target: T6, Peroxisome proliferator-activated receptor delta (Homo sapiens) (UniProt Q03181); experiment: Binding affinity to human PPAR-delta after 1 hr by TR-FRET assay
T6 sequence (whole entry): T1 sequence (Q03181 whole entry)

[22] = target: T7, Peroxisome proliferator-activated receptor delta (Mus musculus, UniProt P35396); experiment: Agonist activity at mouse PPAR-delta expressed in african green monkey CV-1 cells after 24 hrs by luciferase reporter gene assay; type: functional, cell-based
T7 sequence (P35396 whole entry): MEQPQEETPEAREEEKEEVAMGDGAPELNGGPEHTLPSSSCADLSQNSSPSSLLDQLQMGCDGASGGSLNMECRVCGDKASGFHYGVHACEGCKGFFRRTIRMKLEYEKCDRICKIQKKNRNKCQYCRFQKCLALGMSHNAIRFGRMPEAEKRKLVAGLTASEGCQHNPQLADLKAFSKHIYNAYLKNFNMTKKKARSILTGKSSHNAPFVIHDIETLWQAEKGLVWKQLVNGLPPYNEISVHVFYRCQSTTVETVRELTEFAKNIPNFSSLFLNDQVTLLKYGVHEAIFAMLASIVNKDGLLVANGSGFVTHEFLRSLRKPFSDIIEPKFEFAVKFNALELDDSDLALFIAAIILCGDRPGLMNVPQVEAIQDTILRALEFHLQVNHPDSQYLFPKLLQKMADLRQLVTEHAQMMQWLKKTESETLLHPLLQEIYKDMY

Mus musculus [23] = experiment: Effect on cholesterol homeostasis in HC/HF diet-fed apolipoprotein E-deficient C57BL/6J mouse assessed as effect on CD36 gene expression at 2 mg/kg/day for 4 weeks by quantitative RT-PCR; type: functional, organism-based; in short: as §2
Mus musculus [24] = experiment: Toxicity in apolipoprotein E-deficient C57BL/6J mouse assessed as weight loss at 5 mg/kg; type: organism-based; set-up: dose 5 mg/kg; conditions: in vivo
Mus musculus [25] = experiment: Effect on cholesterol homeostasis in HC/HF diet-fed apolipoprotein E-deficient C57BL/6J mouse assessed as effect on ABCA1 gene expression at 2 mg/kg/day for 4 weeks by quantitative RT-PCR; type: functional, organism-based; in short: as §2

SMILES	EC50 [1] [nM]	EC50 [2] [nM]	EC50 [3] [nM]	also measured
Cc1cc([Se]Cc2sc(-c3ccc(C(F)(F)F)c(F)c3)nc2C)ccc1OC(C)(C)C(=O)O	1.8	290	24.6	
Cc1cc([Se]Cc2sc(-c3ccc(C(F)(F)F)cc3)nc2C)ccc1OC(C)(C)C(=O)O	4.5	100	15.2	
Cc1cc([Se]Cc2sc(-c3ccc(C(F)(F)F)cc3)nc2C)ccc1OC(C)C(=O)O (stereo not drawn)	11	> 1000	120	
Cc1cc(SCc2sc(-c3ccc(C(F)(F)F)c(F)c3)nc2C)ccc1OCC(=O)O				Cmax [4]: 21 µM; Activity [5]: Active; Activity (Mus musculus [6]): Toxic; Activity [7]: Active; Activity (Mus musculus [8]): Active
Cc1cc([Se]Cc2sc(-c3ccc(C(F)(F)F)cc3)nc2C)ccc1OCC(=O)O	0.9	> 1000	> 1000	Activity (Mus musculus [9]): inactive; Activity (Mus musculus [10]): Toxic; Activity (Mus musculus [11]): Non-toxic; Activity (Mus musculus [12]): Active; Activity (Mus musculus [13]): inactive; Activity (Mus musculus [14]): inactive; Activity (Mus musculus [15]): Active; Activity (Mus musculus [16]): Toxic; Activity (Mus musculus [17]): 25%; Activity [18]: Active; Activity (Mus musculus [19]): Non-toxic; Activity (Mus musculus [20]): inactive; Activity [21]: Active; Activity [5]: inactive; EC50 [22]: 2.3 nM; Activity [7]: inactive; Activity (Mus musculus [23]): inactive; Activity (Mus musculus [24]): Toxic; Activity (Mus musculus [25]): inactive
CCC(Oc1ccc([Se]Cc2sc(-c3ccc(C(F)(F)F)cc3)nc2C)cc1C)C(=O)O (stereo not drawn)	6.2	> 1000	83.1	
Cc1cc([Se]Cc2sc(-c3ccc(C(F)(F)F)c(F)c3)nc2C)ccc1OCC(=O)O	1	> 1000	350	
Cc1cc([Se]Cc2sc(-c3ccc(C(F)(F)F)c(F)c3)nc2C)ccc1OC(C)C(=O)O (stereo not drawn)	8.5	> 1000	39.4	
CCC(Oc1ccc([Se]Cc2sc(-c3ccc(C(F)(F)F)c(F)c3)nc2C)cc1C)C(=O)O (stereo not drawn)	7	271	> 1000	
